SMILES strings stand for the structures. Activity calls are given as the source filed them. Bounds are passed on as bounds.

Results on 14 compounds are retold here after ChEMBL document CHEMBL5038608, “Design, synthesis, and biological evaluation of novel pyrrolidinone small-molecule Formyl peptide receptor 2 agonists” (Eur J Med Chem, 2021).

A short description of series [1]: Distribution coefficient, logD of compound at pH 7.4 by shake flask method based LC-MS/MS analysis. The series is classed as physicochemical. The conditions noted are these: octanol/water, read-out: logD. The procedure, abridged:
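Shake-flask method: compound diluted from 10 mM DMSO stock into equal volumes of octanol and PBS, final concentration 100 µM. Shaken 12 h, then centrifuged. Both layers analysed in triplicate by LC-MS/MS (MRM, C8 UPLC). LogD = log10 of the octanol/buffer peak-area ratio.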

Series [2] in a line: Microsomal stability in human liver microsomes assessed as half life at 1 uM preincubated for 5 mins followed by NADPH regenerating system addition measured after 30 mins by LC-MS/MS analysis. It counts as ADME, Microsome. The conditions noted are these: t1/2, time 35 min. In a few lines: (§1)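 Human or mouse liver microsomes (0.2 mg/mL protein) with compound at 1 µM final, pre-incubated 5 min at 37 °C. Reaction started with NADPH generating solution and agitated at 37 °C, with samples quenched up to 30 min. Centrifuged; supernatant analysed in triplicate by LC-MS.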
(In general: Liver microsomes are vesicles of endoplasmic reticulum, rich in cytochrome P450 enzymes.)

The nature of series [3]: Microsomal stability in mouse liver microsomes assessed as half life at 1 uM preincubated for 5 mins followed by NADPH regenerating system addition measured after 30 mins by LC-MS/MS analysis. The series is classed as ADME, Microsome. The conditions noted are these: t1/2, time 35 min. In a few lines:
as §1

Series [4] has as its target T1, N-formyl peptide receptor 2 (Homo sapiens, UniProt P25090).
T1 sequence (P25090 whole entry): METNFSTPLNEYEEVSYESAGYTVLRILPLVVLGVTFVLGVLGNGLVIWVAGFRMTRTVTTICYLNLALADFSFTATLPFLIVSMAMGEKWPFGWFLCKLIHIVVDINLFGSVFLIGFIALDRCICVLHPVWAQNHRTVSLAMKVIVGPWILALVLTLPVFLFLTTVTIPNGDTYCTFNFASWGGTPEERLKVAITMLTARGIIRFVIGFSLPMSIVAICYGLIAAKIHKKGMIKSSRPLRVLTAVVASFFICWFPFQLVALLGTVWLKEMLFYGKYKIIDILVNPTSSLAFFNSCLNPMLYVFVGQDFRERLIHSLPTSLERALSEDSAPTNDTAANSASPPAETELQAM
In words: Agonist activity at FPRL1 (unknown origin) expressed in CHO-K1 cells assessed as increase in calcium mobilization incubated for 2.5 hrs by cellular based FLIPR assay. The series is classed as functional, cell-based. In a few lines: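 CHO-K1 cells overexpressing hFPR2, plated at 20,000 cells/well in F-12 with 10% FBS and held overnight at 37 °C. Loaded with FLIPR Calcium 6 dye for 2 h at 37 °C, then 30 min at RT in the dark. Compounds were half-log serially diluted from 10 mM stocks in HBSS/20 mM HEPES. Cytosolic Ca2+ rise read on FLIPR Tetra. WKYMVm served as control.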
For orientation: A change in cytosolic calcium serves as a functional read-out for many receptors and channels.

The target in series [5] is T1, N-formyl peptide receptor 2. In words: Agonist activity at FPRL1 (unknown origin) expressed in CHO-K1 cells assessed as stimulation of beta-arrestin recruitment incubated for 150 mins by beta-galactosidase based PathHunter assay. It counts as functional, cell-based. The procedure, abridged: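 PathHunter CHO-K1 FPRL1 cells expressing β-gal enzyme-fragment complementation, 5000 cells/well, held overnight at 37 °C. Stimulated with half-log serial dilutions of compounds (10 mM stocks in PBS) for 150 min at 37 °C. High control was WKYMVm at 100 nM. Detection reagent added for 60 min at RT in the dark, then chemiluminescence read.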

Series [6] has as its target T2, N-formyl peptide receptor 2 (Homo sapiens) (UniProt P25090).
T2 sequence (whole entry): T1 sequence (P25090 whole entry)
In words: Agonist activity at FPRL1 (unknown origin) expressed in CHO-K1 cells assessed as increase in calcium mobilization […] incubated for 2.5 hrs by cellular based FLIPR assay. It counts as functional, cell-based. The procedure, abridged: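 CHO-K1 cells overexpressing human FPR2 (PathHunter FPRL1 line), plated at 20,000/well in F-12 with 10% FBS and held 1 h RT, then overnight at 37 °C. Calcium 6 dye loaded 2 h at 37 °C, then 30 min RT in the dark. Compounds were half-log serially diluted from 10 mM stocks in HBSS with 20 mM HEPES. Cytosolic Ca2+ rise read on FLIPR Tetra.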

The target in series [7] is T2, N-formyl peptide receptor 2 (Homo sapiens). In words: Agonist activity at FPRL1 (unknown origin) expressed in CHO-K1 cells assessed as stimulation of beta-arrestin recruitment […] incubated for 150 mins by beta-galactosidase based PathHunter assay. It counts as functional, cell-based. The procedure, abridged: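 PathHunter CHO-K1 FPRL1 cells carry complementing β-galactosidase fragments. Plated at 5000/well, held 1 h RT, then overnight at 37 °C. Compounds were half-log serially diluted from 10 mM stocks in PBS. Stimulation 150 min at 37 °C; W-peptide (WKYMVm, 100 nM) was the high control. Detection reagent added for 60 min RT in the dark, with chemiluminescence read-out.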
(Recruitment of arrestin is a read-out of receptor activation apart from second messengers.)

Where [8] appears, read: filed as agonist, time 0.067 hrs, in the assay text read “measured for 240 s” for “incubated for 2.5 hrs”.

As usually defined, the logD is lipophilicity at a set pH, counting ionised and neutral species. What is called half-life is the time needed for the level to fall by half in the phase considered. As a reminder, the EC50 is the concentration at which the effect is half-maximal. By Emax is commonly meant the size of the effect at its maximum, as opposed to the concentration needed. As for `CC(NC(=O)NC1CC(C)N(c2ccccc2)C1=O)c1ccncc1` (stereo not drawn), in series [1], the logD amounted to 2.8. The half-life at 1 µM was found to be 8.42 h in series [2] and 2.52 h in series [3]. Also, the EC50 entry in series [4] (cho-k1) and in series [5] (cho-k1) was “Not Active” each time. For the same compound, the Emax entry in series [6] (time 2.5 hrs) and in series [7] was “inactive” throughout.
Take `N#Cc1ccc(NC(=O)NC2CCN(c3ccccc3F)C2=O)cc1` (stereo not drawn): the logD in series [1] was 2.7. For the same compound, the half-life at 1 µM was determined as 1.42 h in series [2] and 2.87 h in series [3]. For the same compound, the EC50 is 15000 nM in series [4] (read-out: EC50) and “Not Active” in series [5] (cho-k1). Also, the Emax in series [6] (setting [8]) worked out at 123%. The Emax entry in series [7] was “inactive”.
Consider `CC(C)(C)OC(=O)N1CCC[C@H](N2CCC(NC(=O)Nc3ccc(Br)cc3)C2=O)C1` (stereo in doubt; 20), for which the Emax worked out at 73% in series [6] (setting [8]) and 86% in series [7] (filed as agonist).
Take `CCc1ccc(C(C)NC(=O)NC2CCN(c3cnn(C)c3)C2=O)cc1` (stereo not drawn): the EC50 entry in series [4] (cho-k1) and in series [5] (cho-k1) was “Not Active” in each case. In addition, the Emax entry in series [6] (time 2.5 hrs) and in series [7] was “inactive” throughout.
In the case of `O=C(Nc1ccc(Br)cc1)NC1CCN(C2CCN(c3ncccn3)CC2)C1=O` (stereo not drawn), the logD in series [1] was 3.9. For the same compound, the half-life at 1 µM came out at 0.95 h in series [2] and 0.733 h in series [3]. Also, the EC50 came out at 8 nM in series [4] (read-out: EC50) and 385 nM in series [5] (read-out: EC50). In addition, the Emax in series [7] (filed as agonist) is 96%.
On to `Cn1cc(N2CCC(NC(=O)NCc3cc(F)cc(F)c3)C2=O)cn1` (stereo not drawn), for which, in series [1], the logD stood at 2.1. The half-life at 1 µM in series [2] was 9.73 h. The EC50 result in series [4] (cho-k1) and in series [5] (cho-k1) was “Not Active” throughout. The Emax result in series [6] (time 2.5 hrs) and in series [7] was “inactive” each time.
As for `CC1CC(NC(=O)NCc2nccn2C)C(=O)N1c1ccccc1` (stereo not drawn), in series [1], the logD was determined as 1. The EC50 entry in series [4] (cho-k1) and in series [5] (cho-k1) was “Not Active” throughout. Further, the Emax entry in series [6] (time 2.5 hrs) and in series [7] was “inactive” throughout.
For `O=C(Nc1ccc(Br)cc1)NC1CCN(C2CCN(Cc3ccccc3)C2)C1=O` (stereo in doubt; 17), the Emax in series [6] (setting [8]) turned out to be 128%; in series [7] (filed as agonist) it was 100%.
On to `O=C(Nc1ccc(Br)cc1)NC1CCN(c2cnn(-c3ccccc3)c2)C1=O` (stereo not drawn), for which the logD in series [1] is greater than 4. Further, the half-life at 1 µM was found to be 3.48 h in series [2] and 1.78 h in series [3]. Moreover, the EC50 entry in series [4] (cho-k1) and in series [5] (cho-k1) was “Not Active” in each case. In addition, the Emax result in series [6] (time 2.5 hrs) and in series [7] was “inactive” throughout.
`O=C(Nc1ccc(Br)cc1)NC1CCN(C2CCN(Cc3ccccc3)C2)C1=O` (stereo in doubt; 18): the results for the Emax in series [6] (setting [8]) and in series [7] (filed as agonist) were 84% and 99%, respectively.
For the compound `O=C(Nc1ccc(Br)cc1)NC1CCN(c2ccc(F)cc2)C1=O` (stereo not drawn), in series [1], the logD is greater than 4. Also, the half-life at 1 µM in series [2] is greater than 6.67 h; in series [3] it was 0.55 h. Besides, the EC50 amounted to 1970 nM in series [4] (read-out: EC50) and 510 nM in series [5] (read-out: EC50).
For the compound `COc1ccc(CNC(=O)NC2CCN(c3ccccc3)C2=O)cc1` (stereo not drawn), in series [1], the logD stood at 1.99. The values for the half-life at 1 µM in series [2] and in series [3] were 5.48 h and 5.95 h, respectively. The EC50 entry in series [4] (cho-k1) and in series [5] (cho-k1) was “Not Active” in each case. In addition, the Emax entry in series [6] (time 2.5 hrs) and in series [7] was “inactive” in each case.
For `CC(NC(=O)NC1CCN(c2ccccc2)C1=O)c1ccncc1` (stereo not drawn), the logD in series [1] was found to be 2. The half-life at 1 µM in series [2] came out at 6.83 h. Moreover, the EC50 result in series [4] (cho-k1) and in series [5] (cho-k1) was “Not Active” throughout. In addition, the Emax entry in series [6] (time 2.5 hrs) and in series [7] was “inactive” each time.
Consider `CC(C)(C)OC(=O)N1CCC[C@H](N2CCC(NC(=O)Nc3ccc(Br)cc3)C2=O)C1` (stereo in doubt; 19), for which the values for the Emax in series [6] (setting [8]) and in series [7] (filed as agonist) were 71% and 89%, respectively.
